Test results reported in ChEMBL document CHEMBL1629572 (Antimicrob Agents Chemother, 2009).

Experiments:
[1] = Inhibition of Influenza B virus (B/Yokohama/UT3318/2005)) neuraminidase N294S mutant after 30 mins by fluorescence analysis
How it was run: (§1)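 Virus NA source was mixed with compound in 32.5 mM MES-NaOH pH 6.5 with 4 mM CaCl2 and preincubated 10 min at room temperature. Reaction ran 30 min at room temperature with 100 μM (final) 4-MU-NANA. Fluorescence was read at ex 360/em 460 nm, in triplicate. IC50 came from linear regression of residual activity against log concentration, using concentrations giving 10–90% residual activity.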

[2] = Inhibition of Influenza B virus (B/Yokohama/UT2203/2005)) neuraminidase N294S mutant after 30 mins by fluorescence analysis; how it was run: as §1

| SMILES | IC50 [1] [nM] | IC50 [2] [nM] |
| --- | --- | --- |
| CO[C@@H]([C@@H]1OC(C(=O)O)=C[C@H](NC(=N)N)[C@H]1NC(C)=O)[C@H](O)CO [LANINAMIVIR] | 30.2 | 48.9 |
| CC(=O)N[C@H]1[C@H]([C@H](O)[C@H](O)CO)OC(C(=O)O)=C[C@@H]1NC(=N)N [ZANAMIVIR] | 20 | 33.6 |
